# Data taken from ChEMBL document CHEMBL1123083, “Synthesis and antiherpetic activity of (S)-, (R)-, and (+/-)-9-[(2,3-dihydroxy-1-propoxy)methyl]guanine, linear isomers of 2'-nor-2'-deoxyguanosine” (J Med Chem, 1985).
# The source made the active and inactive calls. The calls are words filed in the database; no cut-off is given here.
# What was measured:
# Human alphaherpesvirus 1 [1] = assay: Efficacy was evaluated against Systemic HSV-1 infection in mice at a daily dose of 3.1 mg/kg administered orally; Tested mice 10; type: organism-based; parameters: dose 3.1 mg/kg; settings: mouse, in vivo, po
# How it was run: (§1)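 Mixed-sex ICR/Ha mice (10–20 g) were infected intraperitoneally with 50–100 LD50 of HSV-1 Schooler. Oral dosing of 0.1 mL twice daily for 7 days began immediately after infection. Groups were of about 10 mice. Deaths were recorded daily for 15 days, giving survivors/total and mean survival time with 95% CI. Significance was judged against placebo-treated infected mice using transformed survival times.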
# Human alphaherpesvirus 1 [2] = assay: Efficacy was evaluated against Oraficial HSV-1 infection in mice with lesions administered topically at a dose 1 mg/kg per day.; type: ADME, organism-based; settings: mouse, in vivo
# How it was run: (§2)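 Mice were infected orofacially with HSV-1 strain S. Each treatment was 10 μL of compound at the stated percent concentration in a hydroalcoholic vehicle. Application began 3 h after infection and was repeated at 3-h intervals: three treatments on day 1 and four on each of the next 2 days. Lesion incidence and average lesion score were read on day 7 (95% CI). Significance was judged against placebo (p < 0.05).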
# Human alphaherpesvirus 1 [3] = assay: Efficacy was evaluated against Systemic HSV-1 infection in mice at a daily dose of 12.5 mg/kg administered subcutaneously.; type: ADME, organism-based; parameters: dose 12.5 mg/kg, route subcutaneous; settings: mouse, in vivo, sc
# How it was run: (§3)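 ICR/Ha mice (10–20 g, mixed sex) were infected intraperitoneally with 50–100 LD50 of HSV-1 Schooler. Subcutaneous dosing of 0.1 mL twice daily for 4 days started immediately after infection. Groups were of about 10 mice. Survival was recorded daily for 15 days and reported as survivors/total and mean survival time (95% CI). Transformed survival times were compared with placebo-treated infected mice (p < 0.05).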
# Human alphaherpesvirus 1 [4] = assay: Efficacy was evaluated against Oraficial HSV-1 infection in mice with lesions administered topically at a dose 0.02 mg/kg per day.; type: ADME, organism-based; settings: mouse, in vivo; how it was run: as §2
# Human alphaherpesvirus 1 [5] = assay: Efficacy was evaluated against Systemic HSV-1 infection in mice at a daily dose of 12.5 mg/kg administered subcutaneously; Tested mice 10; type: organism-based; parameters: dose 12.5 mg/kg, route subcutaneous; settings: mouse, in vivo, sc; how it was run: as §3
# Human alphaherpesvirus 1 [6] = assay: Efficacy was evaluated against Oraficial HSV-1 infection in mice with lesions administered topically at a dose 0.25 mg/kg per day.; type: ADME, organism-based; settings: mouse, in vivo; how it was run: as §2
# Human alphaherpesvirus 1 [7] = assay: Efficacy was evaluated against Systemic HSV-1 infection in mice at a daily dose of 3.1 mg/kg administered subcutaneously; Tested mice 10; type: ADME, organism-based; parameters: dose 3.1 mg/kg, route subcutaneous; settings: mouse, in vivo, sc; how it was run: as §3
# Human alphaherpesvirus 1 [8] = assay: Efficacy was evaluated against Oraficial HSV-1 infection in mice with lesions administered orally at a dose 50 mg/kg per day.; type: ADME, organism-based; parameters: route oral; settings: mouse, in vivo, po
# How it was run: (§4)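 HSV-1 strain S inoculated in the orofacial area of mice as previously described. Half-daily doses given by gavage 8 h apart, starting 3 h after infection, for 7 days. On day 7 after infection, mice with lesions per group and average lesion score were recorded (95% confidence interval). Significance was judged against placebo-treated infected mice (p < 0.05).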
# Human alphaherpesvirus 1 [9] = assay: Efficacy was evaluated against Oraficial HSV-1 infection in mice with lesions administered orally at a dose 12.5 mg/kg per day; Tested mice 10; type: organism-based; parameters: route oral; settings: mouse, in vivo, po; how it was run: as §4
# Human alphaherpesvirus 1 [10] = assay: Efficacy was evaluated against Systemic HSV-1 infection in mice at a daily dose of 12.5 mg/kg administered orally; Tested mice 9; type: organism-based; parameters: dose 12.5 mg/kg; settings: mouse, in vivo, po; how it was run: as §1
# Human alphaherpesvirus 1 [11] = assay: Efficacy was evaluated against Oraficial HSV-1 infection in mice with lesions administered orally at a dose 0.8 mg/kg per day.; type: ADME, organism-based; parameters: route oral; settings: mouse, in vivo, po; how it was run: as §4
# Human alphaherpesvirus 1 [12] = assay: In vitro anti viral activity tested against HSV-1(Schooler) virus on Rabbit kidney cell cultures; 0.5-1.5; type: functional; settings: Human alphaherpesvirus 1, kidney; read-out: ED50 (the source's name)
# How it was run: (§5)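 Confluent primary rabbit kidney monolayers were preincubated with serial drug dilutions in EMEM with 2% fetal calf serum and neomycin. They were then challenged with about 10 TCID50 of HSV-1 Schooler or HSV-2 Curtis and incubated at 37 °C. Cytopathology was scored on day 5. ED50 is the concentration preventing cytopathology in half of the infected cultures.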
# Human alphaherpesvirus 1 [13] = assay: Efficacy was evaluated against Oraficial HSV-1 infection in mice with lesions administered topically at a dose 1 mg/kg per day; Tested mice 10; type: ADME, organism-based; settings: mouse, in vivo; how it was run: as §2
# Human alphaherpesvirus 1 [14] = assay: Evaluated for DNA polymerase inhibition activity against herpes simplex virus-1 (HSV-1); type: functional
# How it was run: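 Step II mixture supplied the phosphorylated test material. Step I: compound with HSV-1 thymidine kinase, 4 h, 37 °C. Step II: then HSV-1-infected HeLa crude extract plus GMP kinase, overnight, 30 °C. A 20 μL sample went to a 1 h, 37 °C DNA polymerase assay at pH 8 with activated salmon sperm DNA, 0.05 mM each dNTP ([³H]dTTP) and infected HeLa extract. (NH₄)₂SO₄ 0.1 M was present for the viral enzyme and omitted for the cellular polymerases. Read-out: TCA-precipitable radioactivity.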
# Human alphaherpesvirus 1 [15] = assay: Efficacy was evaluated against Systemic HSV-1 infection in mice at a daily dose of 0.8 mg/kg administered subcutaneously; Tested mice 10; type: organism-based; parameters: dose 0.8 mg/kg, route subcutaneous; settings: mouse, in vivo, sc; how it was run: as §3
# Human alphaherpesvirus 1 [16] = assay: Efficacy was evaluated against Oraficial HSV-1 infection in mice with lesions administered orally at a dose 50 mg/kg per day; Tested mice 10; type: organism-based; parameters: route oral; settings: mouse, in vivo, po; how it was run: as §4
# Human alphaherpesvirus 1 [17] = assay: Efficacy was evaluated against Oraficial HSV-1 infection in mice with lesions administered orally at a dose 3.1 mg/kg per day; Tested mice 10; type: organism-based; parameters: route oral; settings: mouse, in vivo, po; how it was run: as §4
# Human alphaherpesvirus 2 = assay: In vitro anti viral activity tested against HSV-2(Curtis) virus on Rabbit kidney cell cultures; 1-3; type: functional; settings: Human alphaherpesvirus 2, kidney; read-out: ED50 (the source's name); how it was run: as §5
# Human alphaherpesvirus 1 [18] = assay: Efficacy was evaluated against Oraficial HSV-1 infection in mice with lesions administered topically at a dose 0.02 mg/kg per day; Tested mice 10; type: ADME, organism-based; settings: mouse, in vivo; how it was run: as §2
# [19] = tested on: DNA polymerase (Homo sapiens); assay: Evaluated for DNA polymerase inhibition activity against HeLa cells.
# Human alphaherpesvirus 1 [20] = assay: Efficacy was evaluated against Oraficial HSV-1 infection in mice with lesions administered orally at dose 0.8 mg/kg per day; Tested mice 10; type: ADME, organism-based; parameters: route oral; settings: mouse, in vivo, po; how it was run: as §4
# Human alphaherpesvirus 1 [21] = assay: Efficacy was evaluated against Systemic HSV-1 infection in mice at a daily dose of 0.8 mg/kg administered subcutaneously.; type: ADME, organism-based; parameters: dose 0.8 mg/kg, route subcutaneous; settings: mouse, in vivo, sc; how it was run: as §3
# Human alphaherpesvirus 1 [22] = assay: Efficacy was evaluated against Oraficial HSV-1 infection in mice with lesions administered topically at a dose 0.06 mg/kg per day.; type: ADME, organism-based; settings: mouse, in vivo; how it was run: as §2
# Human alphaherpesvirus 1 [23] = assay: Efficacy was evaluated against Systemic HSV-1 infection in mice at a daily dose of 12.5 mg/kg administered orally.; type: ADME, organism-based; parameters: dose 12.5 mg/kg; settings: mouse, in vivo, po; how it was run: as §1
# Human alphaherpesvirus 1 [24] = assay: Efficacy was evaluated against Systemic HSV-1 infection in mice at a daily dose of 3.1 mg/kg administered orally.; type: ADME, organism-based; parameters: dose 3.1 mg/kg; settings: mouse, in vivo, po; how it was run: as §1
# Human alphaherpesvirus 1 [25] = assay: Efficacy was evaluated against Systemic HSV-1 infection in mice at a daily dose of 3.1 mg/kg administered subcutaneously.; type: ADME, organism-based; parameters: dose 3.1 mg/kg, route subcutaneous; settings: mouse, in vivo, sc; how it was run: as §3
# Human alphaherpesvirus 1 [26] = assay: Efficacy was evaluated against Oraficial HSV-1 infection in mice with lesions administered topically at a dose 0.25 mg/kg per day; Tested mice 10; type: ADME, organism-based; settings: mouse, in vivo; how it was run: as §2
# Human alphaherpesvirus 1 [27] = assay: Efficacy was evaluated against Systemic HSV-1 infection in mice at a daily dose of 50 mg/kg administered orally; Tested mice 10; type: organism-based; parameters: dose 50 mg/kg; settings: mouse, in vivo, po; how it was run: as §1
# Human alphaherpesvirus 1 [28] = assay: Efficacy was evaluated against Systemic HSV-1 infection in mice at a daily dose of 50 mg/kg administered orally.; type: ADME, organism-based; parameters: dose 50 mg/kg; settings: mouse, in vivo, po; how it was run: as §1
# Human alphaherpesvirus 1 [29] = assay: Efficacy was evaluated against Oraficial HSV-1 infection in mice with lesions administered topically at a dose 0.06 mg/kg per day; Tested mice 10; type: ADME, organism-based; settings: mouse, in vivo; how it was run: as §2
# Human alphaherpesvirus 1 [30] = assay: Efficacy was evaluated against Oraficial HSV-1 infection in mice with lesions administered orally at a dose 12.5 mg/kg per day.; type: ADME, organism-based; parameters: route oral; settings: mouse, in vivo, po; how it was run: as §4
# Human betaherpesvirus 5 = assay: In vitro anti viral activity tested against HCMV(AD169) virus on MRC-5 cell monolayers; NA=Not active at 25 ug/mL; type: functional, organism-based; settings: MRC5
# How it was run: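 MRC-5 monolayers were infected with HCMV AD169 for 1 h at 37 °C. Compound diluted in maintenance medium was then added and incubation continued for 7 days at 37 °C. Monolayers were stained and plaques counted. ED50 is the concentration reducing plaque number by 50%.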
compound,measurement,setting,value
"Nc1nc(O)c2ncn(COCC(O)CO)c2n1 (single isomer, unassigned; form 2) [listing 1 of 2 here]",Survivors,Human alphaherpesvirus 1 [1],0
same,Average lesion score,Human alphaherpesvirus 1 [2],0.4
same,Average survival,Human alphaherpesvirus 1 [3],10.7 days
same,Average lesion score,Human alphaherpesvirus 1 [4],2.75
same,Survivors,Human alphaherpesvirus 1 [5],4
same,Average lesion score,Human alphaherpesvirus 1 [6],1.35
same,Survivors,Human alphaherpesvirus 1 [7],1
same,Average lesion score,Human alphaherpesvirus 1 [8],0.15
same,Mice with lesions,Human alphaherpesvirus 1 [9],5
same,Survivors,Human alphaherpesvirus 1 [10],0
same,Average lesion score,Human alphaherpesvirus 1 [11],3.45
same,EC50,Human alphaherpesvirus 1 [12],0.5 µg/mL
same,Mice with lesions,Human alphaherpesvirus 1 [13],2
same,Inhibition,Human alphaherpesvirus 1 [14],57%
same,Survivors,Human alphaherpesvirus 1 [15],0
same,Mice with lesions,Human alphaherpesvirus 1 [16],1
same,Mice with lesions,Human alphaherpesvirus 1 [17],8
same,EC50,Human alphaherpesvirus 2,1 µg/mL
same,Mice with lesions,Human alphaherpesvirus 1 [18],9
same,Inhibition,[19],10%
same,Mice with lesions,Human alphaherpesvirus 1 [20],9
same,Average survival,Human alphaherpesvirus 1 [21],6.7 days
same,Average lesion score,Human alphaherpesvirus 1 [22],1.4
same,Average survival,Human alphaherpesvirus 1 [23],8.1 days
same,Average survival,Human alphaherpesvirus 1 [24],6.9 days
same,Average survival,Human alphaherpesvirus 1 [25],7.6 days
same,Mice with lesions,Human alphaherpesvirus 1 [26],5
same,Survivors,Human alphaherpesvirus 1 [27],3
same,Average survival,Human alphaherpesvirus 1 [28],12.9 days
same,Mice with lesions,Human alphaherpesvirus 1 [29],6
same,Average lesion score,Human alphaherpesvirus 1 [30],0.75
"Nc1nc(O)c2ncn(COCC(O)CO)c2n1 (single isomer, unassigned; form 2) [listing 2 of 2 here]",ED50,Human betaherpesvirus 5,inactive
